Test results from ChEMBL document CHEMBL1811868, “Structure-activity relationship of 2-hydroxy-2-aryl-2,3-dihydro-imidazo[1,2-a]pyrimidinium salts and 2N-substituted 4(5)-aryl-2-amino-1H-imidazoles as inhibitors of biofilm formation by Salmonella Typhimurium and Pseudomonas aeruginosa” (Bioorg Med Chem, 2011).
Active and inactive are the calls of the source.

Experiments:
[1] = tested on: Salmonella typhimurium; assay: Antimicrobial activity against Salmonella Typhimurium ATCC 14028 assessed as inhibition of biofilm formation after 24 hrs by spectrophotometry; type: functional, organism-based, Salmonella enterica subsp. enterica serovar Typhimurium; conditions: Salmonella enterica, ATCC 14028, 24 h
Outline: (§1)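 Static peg-lid biofilm prevention assay. Twofold serial dilutions in TSB diluted 1/20, 2–3 repeats per compound. Overnight S. Typhimurium ATCC14028 (LB-grown) or P. aeruginosa PA14 (TSB-grown) cultures were diluted 1:100, giving ~10^6 cells/well, then incubated 24 h at 25 °C without shaking. Pegs were PBS-washed, stained 30 min with 0.1% crystal violet, extracted with 30% acetic acid and read at OD570. IC50 was fitted from the concentration gradient.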

[2] = tested on: Pseudomonas aeruginosa; assay: Antimicrobial activity against Pseudomonas aeruginosa PA14 assessed as inhibition of biofilm formation after 24 hrs by spectrophotometry; type: functional, organism-based; conditions: PA14, 24 h; outline: as §1
[3] = tested on: Salmonella typhimurium; assay: Antimicrobial activity against Salmonella Typhimurium ATCC 14028 assessed as inhibition of planktonic cell growth at IC50 after 24 hrs by […]; type: functional, organism-based; conditions: Salmonella enterica subsp. enterica serovar Typhimurium
Outline: (§2)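 Planktonic growth was followed by Bioscreen growth curves, not by crystal violet. Overnight cultures were diluted 1:200 in TSB 1/20 and received compound serially diluted in DMSO or EtOH, in triplicate, with solvent controls. Plates were shaken at 25 °C for at least 24 h, reading A600 every 15 min.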

[4] = tested on: Salmonella typhimurium; assay: Antimicrobial activity against Salmonella Typhimurium ATCC 14028 assessed as inhibition of planktonic cell growth at 80 uM after 24 hrs by […]; type: functional, organism-based; conditions: Salmonella enterica subsp. enterica serovar Typhimurium; outline: as §2
[5] = tested on: Pseudomonas aeruginosa; assay: Antimicrobial activity against Pseudomonas aeruginosa PA14 assessed as inhibition of planktonic cell growth at IC50 after 24 hrs by […]; type: functional, organism-based; outline: as §2
[6] = tested on: Pseudomonas aeruginosa; assay: Antimicrobial activity against Pseudomonas aeruginosa PA14 assessed as inhibition of planktonic cell growth at 40 uM after 24 hrs by […]; type: functional, organism-based; outline: as §2
[7] = tested on: Salmonella typhimurium; assay: Antimicrobial activity against Salmonella Typhimurium ATCC 14028 assessed as inhibition of planktonic cell growth at 40 uM after 24 hrs by […]; type: functional, organism-based; conditions: Salmonella enterica subsp. enterica serovar Typhimurium; outline: as §2
[8] = tested on: Pseudomonas aeruginosa; assay: Antimicrobial activity against Pseudomonas aeruginosa PA14 assessed as inhibition of planktonic cell growth at 80 uM after 24 hrs by […]; type: functional, organism-based; outline: as §2

| Structure (SMILES) | IC50 [1] | IC50 [2] | growth inhibition (GI) [3] | growth inhibition (GI) [4] | growth inhibition (GI) [5] | growth inhibition (GI) [6] | growth inhibition (GI) [7] | growth inhibition (GI) [8] |
| --- | --- | --- | --- | --- | --- | --- | --- | --- |
| CCCCCCCCNc1ncc(-c2ccc([N+](=O)[O-])cc2)[nH]1 | 10.9 µM | 25 µM | inactive | inactive |  |  |  |  |
| COc1cccc(CNc2ncc(-c3ccc([N+](=O)[O-])cc3)[nH]2)c1 | 19.1 µM | 3.7 µM | inactive |  | inactive | inactive | inactive |  |
| CC(C)CN1c2nccc[n+]2C[C@@]1(O)c1ccc(Br)cc1 | 5.2 µM | 6.3 µM | inactive |  | inactive | inactive | Active |  |
| O[C@@]1(c2ccc(F)cc2)C[n+]2cccnc2N1Cc1ccc2c(c1)OCO2 | 17.2 µM |  | inactive |  |  |  | inactive |  |
| Clc1ccc(-c2cnc(NCc3ccccc3)[nH]2)cc1 | 30.7 µM | 26.3 µM | inactive |  | inactive | inactive | inactive |  |
| CCCCNc1ncc(-c2ccccc2)[nH]1 | 25.3 µM | 31.8 µM | inactive |  |  |  | inactive |  |
| CCCCCCCCCN1c2nccc[n+]2C[C@@]1(O)c1ccc(Cl)cc1 | 18.3 µM | 20.2 µM | Active |  | Active |  |  |  |
| CCCCCCCCNc1ncc(-c2cccc(Br)c2)[nH]1 | 44.6 µM | > 800 µM | inactive | inactive |  |  |  |  |
| CC(C)CNc1ncc(-c2ccc([N+](=O)[O-])cc2)[nH]1 | 3.8 µM | 22.9 µM | inactive |  | inactive |  | inactive |  |
| O[C@@]1(c2ccc(Cl)cc2)C[n+]2cccnc2N1C1CCCCCC1 | 27.9 µM | 76.2 µM | Active |  | Active |  |  | Active |
| O[C@@]1(c2ccc(I)cc2)C[n+]2cccnc2N1Cc1ccccc1 | 36.7 µM |  | inactive |  |  |  | inactive |  |
| CCCCCCCCCCN1c2nccc[n+]2C[C@@]1(O)c1ccc(Cl)cc1 | 51.3 µM | 83.3 µM | Active |  | Active |  |  |  |
| O[C@@]1(c2ccc(Cl)cc2)C[n+]2cccnc2N1C1CCCCCCCCCCC1 | 5.6 µM | 6.8 µM | Active |  | Active |  |  |  |
| Clc1ccc(-c2cnc(NC3CCCC3)[nH]2)cc1 | 4.4 µM | 13.5 µM | inactive |  | inactive | inactive | inactive |  |
| CCCCCN1c2nccc[n+]2C[C@@]1(O)c1ccc(Br)cc1 | 1.7 µM | 4.2 µM | inactive |  | inactive | inactive | inactive |  |
| CCCCCCN1c2nccc[n+]2C[C@@]1(O)c1ccc([N+](=O)[O-])cc1 | 54.7 µM | 12.4 µM | Active |  | Active |  |  |  |
| O=[N+]([O-])c1ccc([C@]2(O)C[n+]3cccnc3N2C2CCCCCCCCCCC2)cc1 | < 6.3 µM | 5.4 µM | Active |  | Active |  |  |  |

| Structure (SMILES) | IC50 [1] | IC50 [2] | growth inhibition (GI) [3] | growth inhibition (GI) [4] | growth inhibition (GI) [5] | growth inhibition (GI) [6] | growth inhibition (GI) [7] | growth inhibition (GI) [8] |
| --- | --- | --- | --- | --- | --- | --- | --- | --- |
| COc1ccc(-c2cnc(NC3CCCCC3)[nH]2)cc1 | 378 µM | 54.8 µM |  |  | inactive |  |  | inactive |
| CC(C)CN1c2nccc[n+]2C[C@@]1(O)c1ccc(Cl)c(Cl)c1 | 8 µM |  | inactive |  |  |  | Active |  |
| CNc1ncc(-c2ccc(F)cc2)[nH]1 | 102 µM | 25.2 µM |  |  | inactive | inactive |  |  |
| c1ccc(-c2cnc(NC3CCCC3)[nH]2)cc1 | 52.9 µM | 33.8 µM | inactive | inactive | inactive | inactive |  |  |
| CCCCCCCCN1c2nccc[n+]2C[C@@]1(O)c1ccccc1 | 9.8 µM | 14.4 µM | Active |  | Active |  |  |  |
| CCCCN1c2nccc[n+]2C[C@@]1(O)c1ccc(Cl)cc1 | 29.7 µM | 24.9 µM | inactive |  | inactive | inactive | inactive |  |
| CNc1ncc(-c2ccc([N+](=O)[O-])cc2)[nH]1 | 170 µM | 56.1 µM |  |  | inactive |  |  | inactive |
| O[C@@]1(c2ccccc2)C[n+]2cccnc2N1C1CCCCCC1 | 84.2 µM | 191 µM | inactive |  | inactive |  |  |  |
| O[C@@]1(c2ccc(Cl)cc2)C[n+]2cccnc2N1C1CCCCCCC1 | 12.6 µM | 22.7 µM | Active |  | Active |  |  |  |
| CCCCCN1c2nccc[n+]2C[C@@]1(O)c1ccc(Cl)cc1 | 32.6 µM | 164 µM | inactive |  | Active |  | inactive |  |
| O[C@@]1(c2ccccc2)C[n+]2cccnc2N1C1CCCCC1 | 139 µM | 22.4 µM | Active |  | inactive |  |  | Active |
| CCCCCCCCN1c2nccc[n+]2C[C@@]1(O)c1ccc([N+](=O)[O-])cc1 | 6.6 µM | 12.1 µM | Active |  | Active |  |  |  |
| O=[N+]([O-])c1cccc(-c2cnc(NC3CCCCC3)[nH]2)c1 | 630 µM | 4.4 µM |  |  | inactive | inactive |  |  |
| CCCCCCCCCCN1c2nccc[n+]2C[C@@]1(O)c1ccc([N+](=O)[O-])cc1 | 9.9 µM | 22.3 µM | Active |  | Active |  |  |  |
| CC(C)CN1c2nccc[n+]2C[C@@]1(O)c1ccc(Cl)cc1 | 31.4 µM | 83.4 µM | inactive |  |  |  | inactive |  |
| O=[N+]([O-])c1ccc(-c2cnc(NC3CCCCC3)[nH]2)cc1 | 36.7 µM | 25 µM | inactive |  |  |  | inactive |  |
